High-throughput results from PubChem.
LMPTP block = blocks human LMPTP phosphatase; P24666; recombinant LMPTP-A, OMFP fluorogenic substrate, fluorescence intensity; inhibition, % at 20 µM; actives 0.22% (n = 360,000); AID 651560;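 active = compounds that cut the enzyme signal by at least half of the control window in the single-dose screen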;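 also: plate controls were DMSO wells with enzyme plus substrate for no effect and substrate without enzyme for full effect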
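Test system – LMPTP-A phosphatase enzyme · Quantity – 0.625 nM LMPTP-A final · Reagent – OMFP substrate, 400 µM final · Dosing – one test concentration per compound, 20 µM, with 3% DMSO overall · Timing – 50 min enzyme reaction at room temperature, protected from light · Detection – fluorescence intensity · Controls – substrate-only low control, DMSO enzyme-plus-substrate high control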
SUMO1-SIM PPI = SUMO1-SIM interaction modulation; AID 602429; inhibition, % at 20 µM; SUMO1 binding to a labelled peptide, TR-FRET, 1 h; actives 0.33% (n = 360,000); P63165; in the data active = inhibition above about 37%
DNMT1 inh = blocks human DNA methyltransferase DNMT1; P26358; DNMT1 molecular beacon, Hinp1I cleavage, fluorescence; inhibition (reported as % activation of signal), % at 10 µM; actives 0.83% (n = 360,000); in the data active = inhibition above about 50%
Target sequence (P26358 504-1616 limits assumed): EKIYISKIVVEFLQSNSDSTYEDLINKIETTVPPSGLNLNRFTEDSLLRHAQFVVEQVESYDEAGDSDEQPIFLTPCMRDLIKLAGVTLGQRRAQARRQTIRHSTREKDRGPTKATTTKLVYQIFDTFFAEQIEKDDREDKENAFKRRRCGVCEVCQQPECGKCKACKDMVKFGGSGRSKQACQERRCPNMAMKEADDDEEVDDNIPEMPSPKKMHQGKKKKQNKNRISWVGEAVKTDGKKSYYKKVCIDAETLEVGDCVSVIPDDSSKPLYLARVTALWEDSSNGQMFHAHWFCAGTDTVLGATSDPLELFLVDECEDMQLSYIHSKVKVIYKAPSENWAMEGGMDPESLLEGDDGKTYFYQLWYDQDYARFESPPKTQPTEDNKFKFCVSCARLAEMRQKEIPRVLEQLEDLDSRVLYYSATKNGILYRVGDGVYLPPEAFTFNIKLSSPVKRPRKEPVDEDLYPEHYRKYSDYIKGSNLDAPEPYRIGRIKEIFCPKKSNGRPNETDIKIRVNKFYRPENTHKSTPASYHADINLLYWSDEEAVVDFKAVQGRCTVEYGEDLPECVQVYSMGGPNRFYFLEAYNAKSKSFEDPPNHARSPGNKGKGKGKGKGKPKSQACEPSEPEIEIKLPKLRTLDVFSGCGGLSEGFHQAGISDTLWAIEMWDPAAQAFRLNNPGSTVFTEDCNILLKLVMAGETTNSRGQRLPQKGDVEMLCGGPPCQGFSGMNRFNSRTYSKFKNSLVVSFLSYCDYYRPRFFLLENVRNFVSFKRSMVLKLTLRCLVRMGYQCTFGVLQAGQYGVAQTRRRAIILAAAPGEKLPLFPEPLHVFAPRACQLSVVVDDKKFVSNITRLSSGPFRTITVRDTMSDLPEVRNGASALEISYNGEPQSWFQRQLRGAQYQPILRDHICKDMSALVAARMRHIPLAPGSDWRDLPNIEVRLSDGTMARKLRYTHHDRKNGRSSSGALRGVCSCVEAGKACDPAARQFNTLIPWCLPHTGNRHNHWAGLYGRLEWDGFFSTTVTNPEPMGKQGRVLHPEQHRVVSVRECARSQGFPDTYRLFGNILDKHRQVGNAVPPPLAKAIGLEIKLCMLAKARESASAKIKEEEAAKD
STEP inh = STEP (human) phosphatase inhibition | P54829 | recombinant STEP, OMFP fluorogenic substrate, fluorescence | inhibition, % at 20 µM | actives 0.25% (n = 360,000);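 active = inhibition at 20 µM, scaled per plate between control wells, above about 37%, limit read from the data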;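 also: 0% = DMSO with enzyme and substrate and 100% = substrate only without enzyme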
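System: STEP phosphatase, cell-free reaction; Buffer or medium: Bis-Tris pH 6.0 buffer with DTT, detergent; Incubation: 20 min at room temperature, dark; Measured by: fluorescence, 480/540 nm.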
Scp1 inh = blocks human Scp-1 phosphatase activity; inhibition, % at 20 µM; Recombinant Scp1, phosphopeptide, malachite green phosphate absorbance; actives 0.88% (n = 340,000); Q9GZU7;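 active = inhibition above about 50% at 20 µM, limit read from the data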;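 also: plate controls were DMSO wells with enzyme for no effect and wells lacking enzyme for full effect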
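System: SCP-1 catalytic domain; Reagent: Phospho 17-mer peptide substrate; Doses: one concentration, 20 µM, with 1.0% DMSO; Incubation: 45 min room-temperature reaction, 5 min colour, 30 min stabiliser; Signal: Phosphate-binding colour reagent, absorbance read at 630 nm.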
Starred values were filed as active, the others as inactive. Shown are actives, neighbours in structure and some others; about 1.7% of the full set was active somewhere.

Screening COc1cccc(-c2cnc(C(O)c3cc(Cl)cc(Cl)c3)[nH]2)c1 (configuration not stated) returned LMPTP block 1, SUMO1-SIM PPI 5, DNMT1 inh 1 and STEP inh -2.
`Cc1cc(Cl)ccc1C(O)c1ncc(-c2ccccc2Cl)[nH]1` (configuration not stated) gave LMPTP block 0, SUMO1-SIM PPI -1, DNMT1 inh -7 and STEP inh -2.
CCOc1ccccc1C(=O)NCC(=O)OCC(=O)N1CCCC1 was read as LMPTP block -1, SUMO1-SIM PPI 1, DNMT1 inh 5, STEP inh -4 and Scp1 inh 0.
For CCOc1ccc(NC(=O)CNC(=O)c2nn(-c3ccc(OC)c(OC)c3)c(=O)c3ccccc23)cc1 the results were LMPTP block 2, SUMO1-SIM PPI -21, DNMT1 inh 6, STEP inh 4 and Scp1 inh -10.
Screening O=C(Nc1ccc(F)cc1)c1sc2cc(C(F)(F)F)cnc2c1-c1cccs1 returned LMPTP block 4, SUMO1-SIM PPI 10, DNMT1 inh -1, STEP inh 6 and Scp1 inh -2.
Screening COc1cc(/C=N/NC(=O)c2cc(O)cc(O)c2)ccc1OC(=O)c1ccccc1 returned LMPTP block 13, SUMO1-SIM PPI 34, DNMT1 inh 77*, STEP inh 67* and Scp1 inh 62*.
Screening CCc1nnc(NC(=O)c2ccc(OC)c(S(=O)(=O)N3CCCC3)c2)s1 returned LMPTP block -1, SUMO1-SIM PPI 15, DNMT1 inh 3, STEP inh -1 and Scp1 inh 0.
Screening Cc1ccc2c(c1C)-c1c(ccc(C)c1C)C(=O)C2=O returned LMPTP block 8, SUMO1-SIM PPI 49*, DNMT1 inh 95*, STEP inh 5 and Scp1 inh -16.
Cc1ccc(OCc2nc3ccccc3n2C(C)C(=O)Nc2c(C)cccc2C)cc1 (configuration not stated) was read as LMPTP block 1 and SUMO1-SIM PPI 0.
Screening Cc1ccc(NC(=O)Cn2nc(C(=O)O)c3ccccc3c2=O)c([N+](=O)[O-])c1 returned LMPTP block 0, SUMO1-SIM PPI 2, DNMT1 inh 2, STEP inh 2 and Scp1 inh -3.
Screening O=C(COc1ccccc1F)OCC(=O)c1ccc([N+](=O)[O-])cc1 returned LMPTP block 0, SUMO1-SIM PPI -36, DNMT1 inh -19, STEP inh -1 and Scp1 inh -5.
`C/C(=N\S(=O)(=O)c1ccc(C)cc1)N(C)C` gave LMPTP block 0, SUMO1-SIM PPI 45*, DNMT1 inh 9, STEP inh -2 and Scp1 inh -4.
Screening O=C(CCl)Nc1ccc(-c2ccccc2)cc1 returned LMPTP block 0, SUMO1-SIM PPI 56*, DNMT1 inh 5, STEP inh -1 and Scp1 inh -6.
Screening O=C(CSc1nc(-c2ccc(F)cc2)nc2c1Cc1ccccc1O2)Nc1ccc(C(=O)O)cc1 returned LMPTP block 85*, SUMO1-SIM PPI 106*, DNMT1 inh 95*, STEP inh 96* and Scp1 inh 102*.
CCOc1ccc(CCNC(=O)CN2C(=O)NC3(CCCCCC3)C2=O)cc1OCC was read as LMPTP block -1, SUMO1-SIM PPI 48*, DNMT1 inh 2, STEP inh 1 and Scp1 inh -6.
`Cn1c(=O)c(NCCc2ccccc2)c2c3c(cccc31)C(=O)c1ccccc1-2` gave LMPTP block -18, SUMO1-SIM PPI -43, DNMT1 inh 76*, STEP inh -166 and Scp1 inh -11.
Screening CN(Cc1cccc(F)c1)C(=O)Cc1ccc(S(=O)(=O)N2CCOCC2)s1 returned LMPTP block -8, SUMO1-SIM PPI 1, DNMT1 inh -2, STEP inh 0 and Scp1 inh -8.
